pIC50: −log10 of the molar value. Values belong to the compound of their own block, whether it stands above or below them.
Columns and labels:
[1] = Inhibition of HDAC in human HeLa nuclear extract using Fluor de Lys as substrate after 15 mins by fluorescence assay
PC-3 = experiment: Anti-proliferative activity against human PC3 cells after 48 hrs by MTT assay; type: functional, cell-based; conditions: PC-3, 48 h
in vivo [2] = conditions: Sprague-Dawley, rat, iv, 2 mg/kg
in vivo [3] = conditions: Sprague-Dawley, rat, po, 20 mg/kg
[4] = target: T1, Protein deacetylase HDAC6 (Homo sapiens, UniProt Q9UBN7); experiment: Inhibition of HDAC6 (unknown origin)
T1 sequence (Q9UBN7 whole entry): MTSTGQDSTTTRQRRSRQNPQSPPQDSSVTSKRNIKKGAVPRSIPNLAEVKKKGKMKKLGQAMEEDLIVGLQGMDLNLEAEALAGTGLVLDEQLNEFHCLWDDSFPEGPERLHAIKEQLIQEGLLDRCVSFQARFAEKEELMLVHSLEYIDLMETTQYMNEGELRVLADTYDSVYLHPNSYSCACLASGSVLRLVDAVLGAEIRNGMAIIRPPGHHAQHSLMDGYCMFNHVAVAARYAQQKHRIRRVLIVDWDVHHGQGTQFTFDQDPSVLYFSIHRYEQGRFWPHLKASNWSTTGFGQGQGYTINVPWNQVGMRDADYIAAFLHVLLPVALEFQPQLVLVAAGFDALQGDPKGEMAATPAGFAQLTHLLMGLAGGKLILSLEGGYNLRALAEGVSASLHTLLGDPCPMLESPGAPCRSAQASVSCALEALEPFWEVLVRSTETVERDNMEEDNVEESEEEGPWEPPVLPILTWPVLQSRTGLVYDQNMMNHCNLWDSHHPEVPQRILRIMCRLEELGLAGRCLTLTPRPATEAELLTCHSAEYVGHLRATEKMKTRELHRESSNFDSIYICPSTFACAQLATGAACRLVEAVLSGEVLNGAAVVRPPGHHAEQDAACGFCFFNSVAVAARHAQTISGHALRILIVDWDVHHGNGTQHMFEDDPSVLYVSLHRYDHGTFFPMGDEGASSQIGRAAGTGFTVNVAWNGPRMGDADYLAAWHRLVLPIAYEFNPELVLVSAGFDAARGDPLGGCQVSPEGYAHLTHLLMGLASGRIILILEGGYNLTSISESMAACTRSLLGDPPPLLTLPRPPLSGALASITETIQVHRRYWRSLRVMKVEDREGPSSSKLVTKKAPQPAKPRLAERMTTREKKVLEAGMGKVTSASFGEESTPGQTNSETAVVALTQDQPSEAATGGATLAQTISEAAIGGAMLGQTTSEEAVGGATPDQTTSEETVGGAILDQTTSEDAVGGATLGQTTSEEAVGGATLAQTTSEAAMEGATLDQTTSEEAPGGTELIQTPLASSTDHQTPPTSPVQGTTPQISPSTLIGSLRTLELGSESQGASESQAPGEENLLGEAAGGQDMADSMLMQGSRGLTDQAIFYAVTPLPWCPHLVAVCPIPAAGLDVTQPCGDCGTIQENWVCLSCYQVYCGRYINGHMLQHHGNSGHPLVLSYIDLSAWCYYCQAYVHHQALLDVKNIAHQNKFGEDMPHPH

K562 = experiment: Anti-proliferative activity against human K562 cells after 48 hrs by MTT assay; type: functional, cell-based; conditions: K562, 48 h
MDA-MB-231 = experiment: Anti-proliferative activity against human MDA-MB-231 cells after 48 hrs by MTT assay; type: functional, cell-based; conditions: MDA-MB-231, 48 h
HCT-116 = experiment: Anti-proliferative activity against human HCT116 cells after 48 hrs by MTT assay; type: functional, cell-based; conditions: HCT-116, 48 h
[5] = Clearance in Sprague-Dawley rat at 2 mg/kg, iv by HPLC method; type: ADME, organism-based; conditions: in vivo
In short: (§1)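 Female Sprague-Dawley rats were dosed with the compound at 2 mg/kg iv (for clearance and terminal half-life) or 20 mg/kg orally (for Cmax, Tmax and oral bioavailability). Blood was collected at various time points up to 24 h, and plasma was analyzed by HPLC coupled to triple quadrupole mass spectrometry.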

Histone deacetylase 1 = Histone deacetylase 1 (Homo sapiens, UniProt Q13547); experiment: Inhibition of HDAC1 (unknown origin)
A549 [6] = experiment: Anti-proliferative activity against human A549 cells after 48 hrs by MTT assay; type: functional, cell-based; conditions: A549, 48 h
A549 [7] = experiment: Antitumor activity against human A549 cells xenografted in mouse assessed as tumor growth inhibition at 40 mg/kg, ip administered once every other day for 21 days relative to control; type: functional; conditions: 504 h, read-out: TGI
In short: (§2)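 Mice bearing non-small cell lung cancer A549 xenografts were given the compound ip at 20 or 40 mg/kg once every other day for a 21-day efficacy study.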

[8] = Cmax in Sprague-Dawley rat at 20 mg/kg, po by HPLC method; type: ADME, organism-based; design: dose 20 mg/kg, route oral; conditions: in vivo; in short: as §1
[9] = Terminal half life in Sprague-Dawley rat at 2 mg/kg, iv by HPLC method; type: ADME, organism-based; conditions: in vivo, read-out: beta t1/2 (converted); in short: as §1
A549 [10] = experiment: Antitumor activity against human A549 cells xenografted in mouse assessed as tumor growth inhibition at 20 mg/kg, ip administered once every other day for 21 days relative to control; type: functional; conditions: 504 h, read-out: TGI; in short: as §2
[11] = Tmax in Sprague-Dawley rat at 20 mg/kg, po by HPLC method; type: ADME, organism-based; conditions: in vivo; in short: as §1
Mus musculus = experiment: Toxicity in mouse xenografted with human A549 cells at 20 to 40 mg/kg, ip administered once every other day for 21 days; type: organism-based; conditions: in vivo, 504 h; in short: as §2
[12] = Oral bioavailability in Sprague-Dawley rat at 20 mg/kg by HPLC method; type: ADME, organism-based; conditions: in vivo; in short: as §1
Histone deacetylase 8 = target: T2, Histone deacetylase 8 (Homo sapiens, UniProt Q9BY41); experiment: Inhibition of HDAC8 (unknown origin)
T2 sequence (Q9BY41 whole entry): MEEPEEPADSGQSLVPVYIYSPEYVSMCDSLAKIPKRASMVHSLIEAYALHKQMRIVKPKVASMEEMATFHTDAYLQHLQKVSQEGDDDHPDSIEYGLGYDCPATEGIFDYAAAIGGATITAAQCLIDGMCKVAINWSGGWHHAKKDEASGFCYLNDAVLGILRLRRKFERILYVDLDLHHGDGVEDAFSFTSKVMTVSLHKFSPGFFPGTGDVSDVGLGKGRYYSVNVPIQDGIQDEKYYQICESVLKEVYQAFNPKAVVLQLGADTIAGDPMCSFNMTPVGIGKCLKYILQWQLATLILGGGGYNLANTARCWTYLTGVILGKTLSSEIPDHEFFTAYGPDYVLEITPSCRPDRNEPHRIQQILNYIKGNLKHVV

MRC5 = experiment: Anti-proliferative activity against human MRC5 cells after 48 hrs by MTT assay; type: ADME, cell-based; conditions: MRC5, 48 h
[13] = target: Voltage-gated inwardly rectifying potassium channel KCNH2 (Homo sapiens, UniProt Q12809); experiment: Inhibition of recombinant human ERG expressed in HEK293 cells at -80 mV holding potential measured for 9 mins by Qpatch clamp method; type: cell-based
Chain of Voltage-gated inwardly rectifying potassium channel KCNH2 (Q12809 whole entry): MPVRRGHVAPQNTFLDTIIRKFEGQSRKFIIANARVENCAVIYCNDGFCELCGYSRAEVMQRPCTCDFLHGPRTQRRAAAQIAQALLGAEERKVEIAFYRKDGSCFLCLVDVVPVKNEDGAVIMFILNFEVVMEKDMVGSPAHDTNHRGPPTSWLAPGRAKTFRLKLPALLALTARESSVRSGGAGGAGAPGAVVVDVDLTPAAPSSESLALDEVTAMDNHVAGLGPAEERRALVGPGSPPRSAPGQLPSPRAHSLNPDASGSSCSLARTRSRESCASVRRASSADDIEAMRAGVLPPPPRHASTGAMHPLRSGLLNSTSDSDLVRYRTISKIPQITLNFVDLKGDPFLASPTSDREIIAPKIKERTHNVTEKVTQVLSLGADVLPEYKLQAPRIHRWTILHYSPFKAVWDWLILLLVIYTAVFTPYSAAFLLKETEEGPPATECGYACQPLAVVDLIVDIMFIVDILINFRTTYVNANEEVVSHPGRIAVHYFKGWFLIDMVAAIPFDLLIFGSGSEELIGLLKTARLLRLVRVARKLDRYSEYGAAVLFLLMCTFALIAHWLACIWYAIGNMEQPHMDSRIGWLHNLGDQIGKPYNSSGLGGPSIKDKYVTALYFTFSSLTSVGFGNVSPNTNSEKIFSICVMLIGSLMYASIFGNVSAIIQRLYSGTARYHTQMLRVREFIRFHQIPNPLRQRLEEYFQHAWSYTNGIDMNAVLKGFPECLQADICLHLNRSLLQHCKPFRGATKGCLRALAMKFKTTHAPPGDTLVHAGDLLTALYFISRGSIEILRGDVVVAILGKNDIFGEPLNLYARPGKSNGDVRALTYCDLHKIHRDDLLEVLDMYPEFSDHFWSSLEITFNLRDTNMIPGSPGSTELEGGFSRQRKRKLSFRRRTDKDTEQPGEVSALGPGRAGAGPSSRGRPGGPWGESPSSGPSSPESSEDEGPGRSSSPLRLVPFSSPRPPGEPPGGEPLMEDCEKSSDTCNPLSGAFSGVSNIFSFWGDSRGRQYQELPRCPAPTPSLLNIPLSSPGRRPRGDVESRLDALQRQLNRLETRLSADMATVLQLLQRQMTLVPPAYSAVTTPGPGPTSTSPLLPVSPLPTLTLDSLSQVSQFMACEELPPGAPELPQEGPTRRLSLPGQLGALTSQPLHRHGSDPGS

Chain of Histone deacetylase 1 (Q13547 whole entry): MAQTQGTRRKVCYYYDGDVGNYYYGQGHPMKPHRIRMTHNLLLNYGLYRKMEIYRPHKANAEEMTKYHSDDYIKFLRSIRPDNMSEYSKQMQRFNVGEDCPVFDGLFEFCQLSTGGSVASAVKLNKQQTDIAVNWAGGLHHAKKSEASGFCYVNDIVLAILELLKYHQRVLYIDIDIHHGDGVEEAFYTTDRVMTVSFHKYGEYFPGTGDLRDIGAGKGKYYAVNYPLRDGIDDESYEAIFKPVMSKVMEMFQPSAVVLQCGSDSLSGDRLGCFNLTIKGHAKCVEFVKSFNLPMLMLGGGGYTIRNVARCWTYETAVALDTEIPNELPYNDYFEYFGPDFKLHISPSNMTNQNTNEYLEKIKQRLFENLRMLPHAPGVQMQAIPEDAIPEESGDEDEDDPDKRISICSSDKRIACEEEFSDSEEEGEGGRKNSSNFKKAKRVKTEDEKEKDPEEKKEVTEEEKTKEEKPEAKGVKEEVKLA

Compound: COCCOc1cc2ncnc(NCCCCCCC(=O)NO)c2cc1OCCOC
pIC50 [1]: 6.82

Compound: O=C(CCCCCCNC(=O)c1ccccc1)NO
pIC50 [1]: < 5.70

Compound: COc1cc2ncnc(NCCCCCC(=O)NO)c2cc1OC
pIC50 [1]: 7.98

Compound: O=C(CCCCCCC(=O)Nc1ccccc1)NO [VORINOSTAT]
pIC50 (PC-3): 5.53 | half-life (in vivo [2]): 12 min | bioavailability (in vivo [3]): 11%

Compound: Nc1ccc2ncnc(NCCCCCCC(=O)NO)c2c1
pIC50 [1]: 7.92

Compound: O=C(CCCCCCNc1ncnc2cc(F)ccc12)NO
pIC50 [1]: 7.68

Compound: COc1cc2ncnc(NCCCCCCC(=O)NO)c2cc1OC
pIC50 [1]: 7.88

Compound: O=C(CCCCCCNc1ncnc2ccc([N+](=O)[O-])cc12)NO
pIC50 [1]: 7.64

Continued, in another order:

pIC50 [1]: 7.70
Compound: Cc1ccc2ncnc(NCCCCCCC(=O)NO)c2c1

pIC50 [1]: 7.39
Compound: O=C(CCCCCNc1ncnc2ccccc12)NO

pIC50 [4]: 8.15 | pIC50 (K562): 5.92 | pIC50 (MDA-MB-231): 6.77 | pIC50 (HCT-116): 5.68 | clearance [5]: 53 mL/min/kg | pIC50 (PC-3): 6.12 | pIC50 [1]: 8.51 | pIC50 (Histone deacetylase 1): 7.96 | pIC50 (A549 [6]): 7.10 | Cmax [8]: 146 ng/mL | half-life [9]: 172 min | Tmax [11]: 15 min | bioavailability [12]: 16.8% | pIC50 (Histone deacetylase 8): 5.71
Compound: O=C(CCCCCCNc1ncnc2ccc(Cl)cc12)NO
inhibition in vivo at 40 mg/kg (A549 [7]): 76.4% | inhibition in vivo at 20 mg/kg (A549 [10]): 53.1% | Activity (Mus musculus): Non-Toxic | pIC50 (MRC5): 4.26 | pIC50 [13]: < 4.52

pIC50 [4]: 8.10 | pIC50 (K562): 6.07 | pIC50 (MDA-MB-231): 6.31 | pIC50 (HCT-116): 5.46 | pIC50 (PC-3): 5.99 | pIC50 [1]: 8.09 | pIC50 (Histone deacetylase 1): 7.89 | pIC50 (A549 [6]): 6.83 | pIC50 (Histone deacetylase 8): 5.84
Compound: O=C(CCCCCCNc1ncnc2ccc(F)cc12)NO
pIC50 (MRC5): 4.12 | pIC50 [13]: < 4.52

pIC50 [1]: 7.47
Compound: O=C(CCCCCCNc1ncnc2ccccc12)NO

pIC50 [1]: 7.26
Compound: Cc1cccc2c(NCCCCCCC(=O)NO)ncnc12

pIC50 [1]: 7.62
Compound: O=C(CCCCCCNc1ncnc2cc(Cl)ccc12)NO

— ChEMBL document CHEMBL4043255, “Design, synthesis and biological evaluation of novel histone deacetylase inhibitors incorporating 4-aminoquinazolinyl systems as capping groups” (Bioorg Med Chem Lett, 2017)
